Activity calls are given as the source filed them. The calls are words filed in the database; no cut-off is given here.
Experiments:
MCF7 [1] = test: Antiproliferative activity against human MCF7 cells assessed as growth inhibition at 10 uM after 72 hrs by MTT assay relative to control; type: functional; settings: for inhibition of growth at 10 µM: read-out: GI
How it was run: (§1)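 Single-concentration MTT screen on MCF-7 and A549 cells grown in DMEM + 10% FBS. Cells at 3000–6000/well, cultured overnight, then given compound in buffer with 1% DMSO for 72 h. MTT (0.5 mg/mL) added for 4 h, formazan dissolved in DMSO, A570 read. Percent inhibition reported as the average ± S.D. of three independent measurements.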

MCF7 [2] = test: Antiproliferative activity against human MCF7 cells assessed as growth inhibition at 1 uM after 72 hrs by MTT assay relative to control; type: functional; settings: for inhibition of growth at 1 µM: read-out: GI; how it was run: as §1
A549 [3] = test: Antiproliferative activity against human A549 cells assessed as growth inhibition at 10 uM after 72 hrs by MTT assay relative to control; type: functional; settings: for inhibition of growth at 10 µM: read-out: GI; how it was run: as §1
A549 [4] = test: Antiproliferative activity against human A549 cells assessed as growth inhibition at 1 uM after 72 hrs by MTT assay relative to control; type: functional; settings: for inhibition of growth at 1 µM: read-out: GI; how it was run: as §1
Homo sapiens = species: Homo sapiens; test: Inhibition of PDK (unknown origin) using RYHGHSMSDP as substrate at 1 uM after 30 mins by Kinase-Glo luminescent assay
A549 [5] = test: Antiproliferative activity against human A549 cells assessed as growth inhibition after 72 hrs by MTT assay; type: functional, cell-based
How it was run: (§2)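 MTT viability assay. Cancer lines seeded at 3000–6000 cells/well and L02 at 7000 cells/well, cultured overnight, then exposed to a full dose range for 72 h. MTT (0.5 mg/mL) added for 4 h, supernatant removed, formazan dissolved in DMSO, absorbance read at 570 nm. IC50 taken as the mean of three independent experiments. Cells grown in DMEM + 10% FBS, 37 °C, 5% CO2.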

MCF7 [6] = test: Antiproliferative activity against human MCF7 cells assessed as growth inhibition after 72 hrs by MTT assay; type: functional, cell-based; how it was run: as §2
SH-SY5Y = test: Antiproliferative activity against human SHSY-5Y cells assessed as growth inhibition after 72 hrs by MTT assay; type: functional, cell-based; how it was run: as §2
HCT-116 = test: Antiproliferative activity against human HCT-116 cells assessed as growth inhibition after 72 hrs by MTT assay; type: functional, cell-based; how it was run: as §2
A-375 = test: Antiproliferative activity against human A375 cells assessed as growth inhibition after 72 hrs by MTT assay; type: functional, cell-based; how it was run: as §2
PC-3 = test: Antiproliferative activity against human PC3 cells assessed as growth inhibition after 72 hrs by MTT assay; type: functional, cell-based; how it was run: as §2
L02 = test: Cytotoxicity against human L02 cells assessed as reduction in cell viability after 72 hrs by MTT assay; type: cell-based; how it was run: as §2
[7] = Inhibition of PDK (unknown origin) using RYHGHSMSDP as substrate after 30 mins by Kinase-Glo luminescent assay; set-up: species or system Homo sapiens
[8] = Homo sapiens, A549, 72 h, read-out: IC50
[9] = Homo sapiens, MCF7, 72 h, read-out: IC50
[10] = Homo sapiens, SH-SY5Y, 72 h, read-out: IC50
[11] = Homo sapiens, HCT-116, 72 h, read-out: IC50
[12] = Homo sapiens, A-375, 72 h, read-out: IC50
[13] = Homo sapiens, PC-3, 72 h, read-out: IC50
[14] = Homo sapiens, L02, 72 h, read-out: IC50

Compound	inhibition of growth at 10 µM (MCF7 [1]) [%]	inhibition of growth at 1 µM (MCF7 [2]) [%]	inhibition of growth at 10 µM (A549 [3]) [%]	inhibition of growth at 1 µM (A549 [4]) [%]	inhibition (Homo sapiens) [%]	also measured
Cc1ccc(Nc2ccc(C(=O)C(Cl)Cl)cc2[N+](=O)[O-])cc1	88.9	12.1	97.3	48.1	64.4	
O=C(c1ccc(-n2cncn2)c([N+](=O)[O-])c1)C(Cl)Cl	11.9		58.9		17.4	growth inhibition (GI) (MCF7 [2]): inactive; growth inhibition (GI) (A549 [4]): inactive
O=C(c1ccc(N2CCCC2)c([N+](=O)[O-])c1)C(Cl)Cl	94.6	23	97.3	30.6	32.4	
O=C(c1ccc(-n2ccnc2)c([N+](=O)[O-])c1)C(Cl)Cl	90.5	24.2	96.6	30.5	20.5	
Cc1ccc(-c2ccc(C(=O)C(Cl)Cl)cc2[N+](=O)[O-])cc1	89.1	26.4	96	13.8	5.9	
CN(C)c1ccc(Nc2ccc(C(=O)C(Cl)Cl)cc2[N+](=O)[O-])cc1	93.2	31.6	98.6	75	88.2	
COc1cccc2c1C(=O)c1c(O)c3c(c(O)c1C2=O)C[C@@](O)(C(=O)CO)C[C@@H]3O[C@H]1C[C@H](N)[C@H](O)[C@H](C)O1 [DOXORUBICIN]	97.5	59.8	98.5	81.2		
O=C(c1ccc(C2CC2)c([N+](=O)[O-])c1)C(Cl)Cl	87.8	31.3	95.9	40.1	17.3	
CCOc1ccc(Nc2ccc(C(=O)C(Cl)Cl)cc2[N+](=O)[O-])cc1	93.8	18.8	97.4	52.9	68.7	
CC(C)(C)c1ccc(Nc2ccc(C(=O)C(Cl)Cl)cc2[N+](=O)[O-])cc1	96.4	41.2	93.2	48.8	65.8	IC50 (A549 [5]; [8]): 1.2 µM; IC50 (MCF7 [6]; [9]): 1.9 µM; IC50 (SH-SY5Y; [10]): 1.1 µM; IC50 (HCT-116; [11]): 0.5 µM; IC50 (A-375; [12]): 0.9 µM; IC50 (PC-3; [13]): 0.47 µM; IC50 (L02; [14]): 5.9 µM; EC50 [7]: 0.55 µM
O=C(c1ccc(N2CCCCC2)c([N+](=O)[O-])c1)C(Cl)Cl	95.8	22.4	97.1	38.9	40.2	
CC(C)c1ccc(Sc2ccc(C(=O)C(Cl)Cl)cc2[N+](=O)[O-])cc1	79.8	18.9	76.3	12.9	19.5	
CC(C)(O)c1ccc(Nc2ccc(C(=O)C(Cl)Cl)cc2[N+](=O)[O-])cc1	92.8	33.9	96.3	37.9	48.8	IC50 (A549 [5]; [8]): 3.1 µM; IC50 (MCF7 [6]; [9]): 2.98 µM; IC50 (SH-SY5Y; [10]): 2.3 µM; IC50 (HCT-116; [11]): 1.5 µM; IC50 (A-375; [12]): 1.8 µM; IC50 (PC-3; [13]): 2.34 µM; IC50 (L02; [14]): 7.8 µM; EC50 [7]: 1.49 µM
O=C(c1ccc(-c2ccsc2)c([N+](=O)[O-])c1)C(Cl)Cl	43.5	7.5	94.4	14.4	26.5	
COc1ccc(Nc2ccc(C(=O)C(Cl)Cl)cc2[N+](=O)[O-])cc1OC	90.5	24.2	96.6	40.5	66.4	
CC(C)c1ccc(Nc2ccc(C(=O)C(Cl)Cl)cc2[N+](=O)[O-])cc1	94	38.6	97	75.2	80	IC50 (A549 [5]; [8]): 0.33 µM; IC50 (MCF7 [6]; [9]): 1.21 µM; IC50 (SH-SY5Y; [10]): 1 µM; IC50 (HCT-116; [11]): 0.7 µM; IC50 (A-375; [12]): 0.9 µM; IC50 (PC-3; [13]): 0.38 µM; IC50 (L02; [14]): 1.5 µM; EC50 [7]: 0.34 µM
O=C(c1ccc(NC2CC2)c([N+](=O)[O-])c1)C(Cl)Cl	96	25.7	95.7	21.6	17.5	
O=C(c1ccc(N2CCNCC2)c([N+](=O)[O-])c1)C(Cl)Cl	57		93.1	22.6	48.6	growth inhibition (GI) (MCF7 [2]): inactive
O=C(c1ccc(N2CCOCC2)c([N+](=O)[O-])c1)C(Cl)Cl	90.4	18.9	95.6	10.1	36.9	
O=C(c1ccc(-c2ccc(F)cc2)c([N+](=O)[O-])c1)C(Cl)Cl	91.6	30.8	95.3	44.7	12.1	
CN(C)C(=O)c1ccc(S(=O)(=O)c2ccc(NC(=O)[C@@](C)(O)C(F)(F)F)c(Cl)c2)cc1					98.7	growth inhibition (GI) (MCF7 [1]): inactive; growth inhibition (GI) (MCF7 [2]): inactive; growth inhibition (GI) (A549 [3]): inactive; growth inhibition (GI) (A549 [4]): inactive; IC50 (A549 [5]; a549): Not Active; IC50 (MCF7 [6]; mcf7): Not Active; IC50 (SH-SY5Y; sh-sy5y): Not Active; IC50 (HCT-116; hct-116): Not Active; IC50 (A-375; a-375): Not Active; IC50 (PC-3; pc-3): Not Active; IC50 (L02; l02): Not Active; EC50 [7]: 0.053 µM
O=C(c1ccc(Nc2ccccc2)c([N+](=O)[O-])c1)C(Cl)Cl	97.1	26.3	97.4	46.1	60.7	
O=C(c1ccc(-c2ccccc2)c([N+](=O)[O-])c1)C(Cl)Cl	56.2	15.8	92.6	8.9	25.6	
O=C(c1ccc(Nc2ccc(F)cc2)c([N+](=O)[O-])c1)C(Cl)Cl	97.8	17.9	98.9	23.2	50.1	
O=C(c1ccc(-c2ccc(OC(F)(F)F)cc2)c([N+](=O)[O-])c1)C(Cl)Cl	97.8	24.7	93.6	36.3	21.4	
O=C([O-])C(Cl)Cl.[Na+] [SODIUM DICHLOROACETATE]						IC50 (A549 [5]; [8]): 19500 µM; IC50 (MCF7 [6]; [9]): 13400 µM; IC50 (SH-SY5Y; [10]): 17400 µM; IC50 (HCT-116; [11]): 9800 µM; IC50 (A-375; [12]): 20100 µM; IC50 (PC-3; [13]): 15700 µM; IC50 (L02; [14]): 21700 µM
O=C(c1ccc(-n2ccnc2[N+](=O)[O-])c([N+](=O)[O-])c1)C(Cl)Cl	21.4		80.9		8.1	growth inhibition (GI) (MCF7 [2]): inactive; growth inhibition (GI) (A549 [4]): inactive
COc1ccc(Nc2ccc(C(=O)C(Cl)Cl)cc2[N+](=O)[O-])cc1	95.9	29.2	97.7	45	55.7	
CC(C)c1ccc(Oc2ccc(C(=O)C(Cl)Cl)cc2[N+](=O)[O-])cc1	85.7	28.7	90.7	12.5	39.4	

— ChEMBL document CHEMBL4732185, “Synthesis, biological evaluation and structure-activity relationship of novel dichloroacetophenones targeting pyruvate dehydrogenase kinases with potent anticancer activity” (Eur J Med Chem, 2021)
